Data from ChEMBL document CHEMBL3580599, “Synthesis and Biological Evaluation of Novel Homoisoflavonoids for Retinal Neovascularization” (J Med Chem, 2015).
Calls of active or inactive are those of the source. The rule behind the calls is not given here.

Experiments:
[1] = tested on: HREC; experiment: Antiangiogenic activity in human HREC cells assessed as inhibition of tube formation after 8 hrs by matrigel assay; format: functional, cell-based
Method in brief: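 HRECs, 7,500 per well in EGM-2, plated on Matrigel basement membrane with or without compound; after 8 h, imaged and tube length measured by image analysis.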

[2] = Growth inhibition of human HUVEC cells assessed as reduction in cell number after 48 hrs by alamarBlue based fluorescence assay
Method in brief: (§1)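 Cells (2,500 per well in growth medium) were allowed 24 h, then exposed 48 h to compound over 0.5 nM–500 μM. alamarBlue was added and fluorescence read 4 h later (ex 560/em 590 nm). Dose-response curves were fitted relative to DMSO control; compounds not reducing cell number ≥50% at the top concentration were reported as GI50 >100 μM.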

[3] = organism: Mus musculus; experiment: Inhibition of retinal neovascularization in oxygen-induced retinopathy mouse model at 1 uM in each eye relative to vehicle treated control; format: functional, organism-based
Method in brief: (§2)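 Newborn C57BL/6 pups with nursing mother held in 75% O₂ from P7 to P12. At P12, under isoflurane, 0.5 μL of a 10 μM solution (DMSO stock diluted into PBS) was injected intravitreally into each eye, estimated to give 1 μM in vitreous. Controls got vehicle or 5 ng anti-VEGF antibody. Retinas were whole-mounted, stained with isolectin B4-Alexa 488 and imaged by confocal microscopy.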

[4] = Toxicity in human HREC cells up to 2 uM by trypan blue exclusion assay; format: cell-based
Method in brief: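 HRECs in complete EGM-2 grown to 70% confluency, then treated 48 h with compound. After trypsinization, live and dead cells, including floating cells, were counted by Trypan blue on a hemocytometer. Viability taken as live/total cells. n = 3, triplicate experiments, SEM.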

[5] = Induction of apoptosis in human HREC cells up to 2 uM after 4 hrs by TUNEL assay; format: functional
Method in brief: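 HRECs, 25,000 per coated coverslip, grown overnight in EGM-2, then 4 h in fresh medium with compound. Fixed in 4% paraformaldehyde 20 min at room temperature, permeabilized with 0.25% Triton X-100 20 min, then TUNEL-labelled with DAPI counterstain. Percent apoptotic cells counted on three low-power fields per coverslip. n = 3, SEM.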

[6] = tested on: HREC; experiment: Induction of cell cycle arrest in human HREC cells assessed as cells accumulation at G2/M phase after 48 hrs by propidium iodide before flow cytometry analysis; format: functional, cell-based
Method in brief: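 HRECs grown to 50% confluency in EGM-2, serum-starved overnight, then 48 h in fresh EGM-2 with compound. Fixed in 66% EtOH 2 h at 4 °C, stained with 20 μg/mL propidium iodide with 0.1% Triton X-100 and RNase for 30 min at 37 °C, then analysed by flow cytometry. Duplicate experiments.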

[7] = Growth inhibition of human 92-1 cells assessed as reduction in cell number after 48 hrs by alamarBlue based fluorescence assay; format: functional; method in brief: as §1
[8] = Induction of apoptosis in human HREC cells assessed as activated caspase 3 up to 2 uM after 4 hrs by immunofluorescence assay; format: functional
Method in brief: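 HRECs on coated coverslips, overnight in EGM-2, then treated 4 h at indicated concentrations. Fixed in 4% paraformaldehyde, permeabilized with 0.5% Triton X-100, immunostained for activated caspase 3 and imaged by confocal microscopy. Staurosporine 1 μM served as positive control.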

[9] = Selectivity ratio of GI50 for human Y79 cells to GI50 for human HREC cells; format: ADME, cell-based; conditions: Y79 cells and HREC cells
[10] = organism: Mus musculus; experiment: Ocular toxicity in mouse model assessed as gross morphological changes in retinal vasculature at 1 uM; format: organism-based; conditions: in vivo; method in brief: as §2
[11] = Selectivity ratio of GI50 for human 92-1 cells to GI50 for human HREC cells; format: ADME, cell-based; conditions: 92-1 cells and HREC cells
[12] = tested on: HREC; experiment: (§3) Growth inhibition of human HREC cells assessed as reduction in cell number after 48 hrs by alamarBlue based fluorescence assay; format: functional; method in brief: as §1
[13] = as §3; format: functional; method in brief: as §1
[14] = tested on: Y79; experiment: Growth inhibition of human Y79 cells assessed as reduction in cell number after 48 hrs by alamarBlue based fluorescence assay; format: functional; conditions: Y79, 48 h; method in brief: as §1
[15] = Selectivity ratio of GI50 for HUVEC cells to GI50 for human HREC cells; format: ADME, cell-based; conditions: HUVEC cells and HREC cells, read-out: RatioGI50
[16] = Induction of apoptosis in human HREC cells assessed as nuclear morphology after 8 hrs by EdU incorporation assay; format: cell-based
Method in brief: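 HRECs (25,000) on attachment-factor-coated coverslips, 24 h growth, then 12 h in serum-free EBM-2. Incubated 8 h with 10 μM EdU plus compound at various concentrations, then processed by click chemistry with DAPI counterstain and imaged. Nuclear morphology and EdU-positive cells were scored by image analysis. n = 3, at least triplicate experiments, SEM.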

[17] = tested on: HREC; experiment: Inhibition of cell migration in human HREC cells after 8 hrs scratch-wound assay; format: functional, cell-based
Method in brief: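 HRECs (10⁵ per coated well) grown to confluence in EGM-2, starved 12 h in serum-free EBM-2, then scratched with a pipette tip and rinsed. Incubated in EGM-2 with compound at 37 °C, 5% CO₂. After 8 h, cells migrated into the scratch were counted from images.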

Q: Which inhibition [1] does the source give for `COc1ccc(CC2COc3cc(OC)c(OC)c(OC)c3C2=O)cc1OC(=O)[C@H](Cc1ccccc1)NC(=O)OC(C)(C)C` (some centres not stated) here?
A: Dose-dependent effect

Q: What about the GI50 at 48 h [2] of the same compound?
A: 750 nM

Q: What about the inhibition [3] of the same compound?
A: Active

Q: What about the Activity [4] of the same compound?
A: Non-toxic

Q: What about the Activity [5] of the same compound?
A: <10%

Q: What about the Activity [6] of the same compound?
A: Dose-dependent effect

Q: And the GI50 [7]?
A: > 100000 nM

Q: And the Activity [8]?
A: <10%

Q: And the selectivity ratio [9]?
A: 218

Q: And the Activity [10]?
A: Non-toxic

Q: What about the selectivity ratio [11] of the same compound?
A: > 1000

Q: What about the inhibition [12] of the same compound?
A: Dose-dependent effect

Q: And the GI50 [13]?
A: 55 nM

Q: And the GI50 [14]?
A: 12000 nM

Q: And the selectivity ratio [15]?
A: 14

Q: What about the Activity [16] of the same compound?
A: Non-toxic

Q: And the inhibition [17]?
A: Dose-dependent effect
